Values belong to the compound of their own block, whether it stands above or below them. Calls of active or inactive are those of the source. The calls are words filed in the database; no cut-off is given here.
Legend:
[1] = test system: A549; test: Cell cycle arrest in human A549 cells assessed as accumulation at S-phase at 12 uM after 24 hrs by propidium iodide staining-based FACS analysis (reference value: 17.8 %); type: functional
[2] = test system: HepG2; test: Antiproliferative activity against human HepG2 cells after 48 hrs by MTT assay; type: functional, cell-based; settings: HepG2, 48 h
[3] = test system: A549; test: Induction of apoptosis in human A549 cells assessed as necrotic cells at 12 uM after 24 hrs by Annexin V-APC/7-AAD staining-based FACS analysis (reference value: 0.032%); type: functional
[4] = test system: A549; test: Induction of apoptosis in human A549 cells assessed as necrotic cells at 3 uM after 24 hrs by Annexin V-APC/7-AAD staining-based FACS analysis (reference value: 0.032%); type: functional
[5] = test system: A549; test: Induction of apoptosis in human A549 cells assessed as increase in cleaved caspase-3 level at 3 to 12 uM after 24 hrs by Western blot analysis; type: functional, cell-based
Procedure, shortened: (§1)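 A549 cells (3 × 10^5 per dish) were treated for 24 h and lysed in RIPA buffer; protein was measured by BCA. Lysates were run on 12% SDS-PAGE and blotted to nitrocellulose. Blots were blocked in 5% non-fat milk for 2 h at room temperature, then incubated with primary antibodies in TBST overnight at 4 °C. ECL detection was used, with bands normalized to β-actin (mean ± SD, three experiments).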

[6] = test system: A549; test: Induction of apoptosis in human A549 cells assessed as late apoptotic cells at 6 uM after 24 hrs by Annexin V-APC/7-AAD staining-based FACS analysis (reference value: 0.01%); type: functional
[7] = test system: A549; test: Induction of apoptosis in human A549 cells assessed as viable cells at 6 uM after 24 hrs by Annexin V-APC/7-AAD staining-based FACS analysis (reference value: 94.1%); type: functional; settings: A549, 24 h, read-out: Activity
[8] = test system: HCT-116; test: Antiproliferative activity against human HCT116 cells after 48 hrs by MTT assay; type: functional, cell-based; settings: HCT-116, 48 h
[9] = Drug uptake in mitochondria of human A549 cells at 2 to 8 uM after 30 mins by MitoTracker Red CMXRos dye-based confocal microscopic analysis; type: ADME, cell-based; settings: a549, 0.5 h
Procedure, shortened: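 Live A549 cells were grown for 2 days in confocal dishes. They were then incubated with compound and MitoTracker Red CMXRos in culture medium for 30 min, and localization was imaged by laser-scanning confocal microscopy.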

[10] = test system: A549; test: Down regulation of CDK2 expression in human A549 cells after 24 hrs by Western blot analysis; type: functional, cell-based; procedure, shortened: as §1
[11] = test system: A549; test: Antiproliferative activity against human A549 cells after 48 hrs by MTT assay; type: functional, cell-based; settings: A549, 48 h
[12] = test system: L02; test: Antiproliferative activity against human L02 cells after 48 hrs by MTT assay; type: cell-based; settings: L02, 48 h
[13] = test system: A549; test: Induction of apoptosis in human A549 cells assessed as early apoptotic cells at 12 uM after 24 hrs by Annexin V-APC/7-AAD staining-based FACS analysis (reference value: 5.82%); type: functional
[14] = test system: A549; test: Induction of apoptosis in human A549 cells assessed as increase in Bax/Bcl-2 ratio after 24 hrs by Western blot analysis; type: functional, cell-based; procedure, shortened: as §1
[15] = test system: A549; test: Effect on cyclin B expression in human A549 cells at 3 to 12 uM after 24 hrs by Western blot analysis; type: functional, cell-based; procedure, shortened: as §1
[16] = test system: A549; test: Induction of apoptosis in human A549 cells assessed as early apoptotic cells at 3 uM after 24 hrs by Annexin V-APC/7-AAD staining-based FACS analysis (reference value: 5.82%); type: functional
[17] = test system: A549; test: Induction of apoptosis in human A549 cells assessed as late apoptotic cells at 3 uM after 24 hrs by Annexin V-APC/7-AAD staining-based FACS analysis (reference value: 0.01%); type: functional
[18] = test system: A549; test: Effect on CDK1 expression in human A549 cells at 3 to 12 uM after 24 hrs by Western blot analysis; type: functional, cell-based; procedure, shortened: as §1
[19] = test system: A549; test: Effect on cyclin D expression in human A549 cells at 3 to 12 uM after 24 hrs by Western blot analysis; type: functional, cell-based; procedure, shortened: as §1
[20] = test system: A549; test: Induction of apoptosis in human A549 cells assessed as late apoptotic cells at 12 uM after 24 hrs by Annexin V-APC/7-AAD staining-based FACS analysis (reference value: 0.01%); type: functional
[21] = test system: A549; test: Down regulation of cyclin E expression in human A549 cells after 24 hrs by Western blot analysis; type: functional, cell-based; procedure, shortened: as §1
[22] = test system: MCF7; test: Antiproliferative activity against human MCF7 cells after 48 hrs by MTT assay; type: functional, cell-based; settings: MCF7, 48 h
[23] = test system: A549; test: Induction of apoptosis in human A549 cells assessed as necrotic cells at 6 uM after 24 hrs by Annexin V-APC/7-AAD staining-based FACS analysis (reference value: 0.032%); type: functional
[24] = test system: A549; test: Induction of reactive oxygen species generation in human A549 cells by MitoSOX Red dye-based FACS analysis; type: functional, cell-based
Procedure, shortened: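 Treated A549 cells were stained with a kit dye that distinguishes ROS(−) and ROS(+) populations. Percentages of each population were measured by flow cytometry.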

[25] = test system: A549; test: Induction of apoptosis in human A549 cells assessed as viable cells at 3 uM after 24 hrs by Annexin V-APC/7-AAD staining-based FACS analysis (reference value: 94.1%); type: functional; settings: A549, 24 h, read-out: Activity
[26] = test system: A549; test: Cell cycle arrest in human A549 cells assessed as accumulation at S-phase at 3 uM after 24 hrs by propidium iodide staining-based FACS analysis (reference value: 17.8 %); type: functional
[27] = test system: A549; test: Induction of apoptosis in human A549 cells assessed as early apoptotic cells at 6 uM after 24 hrs by Annexin V-APC/7-AAD staining-based FACS analysis (reference value: 5.82%); type: functional
[28] = test system: HUVEC; test: Antiproliferative activity against human HUVEC cells after 48 hrs by MTT assay; type: cell-based
[29] = test system: A549; test: Up regulation of p53 expression in human A549 cells at 3 to 12 uM after 24 hrs by Western blot analysis; type: functional, cell-based; procedure, shortened: as §1
[30] = test system: A549; test: Induction of apoptosis in human A549 cells assessed as viable cells at 12 uM after 24 hrs by Annexin V-APC/7-AAD staining-based FACS analysis (reference value: 94.1%); type: functional; settings: A549, 24 h, read-out: Activity
[31] = test system: A549; test: Up regulation of p21 expression in human A549 cells at 3 to 12 uM after 24 hrs by Western blot analysis; type: functional, cell-based; procedure, shortened: as §1
[32] = test system: A549; test: Induction of apoptosis in human A549 cells assessed as increase in cleaved caspase-9 level at 3 to 12 uM after 24 hrs by Western blot analysis; type: functional, cell-based; procedure, shortened: as §1
[33] = test system: A549; test: Cell cycle arrest in human A549 cells assessed as accumulation at S-phase at 6 uM after 24 hrs by propidium iodide staining-based FACS analysis (reference value: 17.8 %); type: functional

IC50 [2]: 15.8 µM | IC50 [8]: 18.9 µM | Drug uptake [9]: Active | IC50 [11]: 5.4 µM | IC50 [22]: 31.6 µM
SMILES: N#CC1=C(N)Oc2c(N)cc3nc4ccccc4nc3c2C12C(=O)N(Cc1cnnn1-c1cccc(C(F)(F)F)c1)c1ccccc12 (stereo not given)
Activity [1]: 51.1% | Activity [3]: 3.21% | Activity [4]: 0.052% | Activity [5]: Active | Activity [6]: 0.053% | viability at 6 µM [7]: 88.6% | Activity [10]: Dose-dependent effect | IC50 [12]: 38.1 µM | Activity [13]: 38.5% | Activity [14]: Dose-dependent effect | Activity [15]: inactive | Activity [16]: 8.89% | Activity [17]: 0.031% | Activity [18]: inactive | Activity [19]: inactive | Activity [20]: 2.32% | Activity [21]: Dose-dependent effect | Activity [23]: 0.127% | Activity [24]: Dose-dependent effect | viability at 3 µM [25]: 91% | Activity [26]: 30.5% | Activity [27]: 11.2% | IC50 [28]: > 50 µM | Activity [29]: Active | viability at 12 µM [30]: 55.9% | Activity [31]: Active | Activity [32]: Active | Activity [33]: 41.7%

IC50 [2]: > 50 µM | IC50 [8]: > 50 µM | IC50 [11]: > 50 µM | IC50 [22]: > 50 µM
SMILES: N#CC1=C(N)Oc2c(c3nc4ccccc4nc3c3ccccc23)C12C(=O)N(Cc1cnnn1-c1ccc(Cl)c(Cl)c1)c1ccccc12 (stereo not given)
IC50 [12]: > 50 µM | IC50 [28]: > 50 µM

IC50 [2]: > 50 µM | IC50 [8]: > 50 µM | IC50 [11]: > 50 µM | IC50 [22]: > 50 µM
SMILES: N#CC1=C(N)Oc2c(c3nc4ccccc4nc3c3ccccc23)C12C(=O)N(Cc1cnnn1-c1ccc(Cl)cc1)c1ccccc12 (stereo not given)
IC50 [12]: > 50 µM | IC50 [28]: > 50 µM

IC50 [2]: > 50 µM | IC50 [8]: > 50 µM | IC50 [11]: > 50 µM | IC50 [22]: > 50 µM
SMILES: Cc1ccc(-n2nncc2CN2C(=O)C3(C(C#N)=C(N)Oc4c3c3nc5ccccc5nc3c3ccccc43)c3ccccc32)cc1C (stereo not given)
IC50 [12]: > 50 µM | IC50 [28]: > 50 µM

IC50 [2]: 48.1 µM | IC50 [8]: > 50 µM | IC50 [11]: 12.7 µM | IC50 [22]: > 50 µM
SMILES: Cc1cc(C)c(-n2nncc2CN2C(=O)C3(C(C#N)=C(N)Oc4c(N)cc5nc6ccccc6nc5c43)c3ccccc32)c(C)c1 (stereo not given)
IC50 [12]: > 50 µM | IC50 [28]: > 50 µM

IC50 [2]: > 50 µM | IC50 [8]: > 50 µM | IC50 [11]: > 50 µM | IC50 [22]: > 50 µM
SMILES: N#CC1=C(N)Oc2c(N)cc3nc4ccccc4nc3c2C12C(=O)N(Cc1cnnn1-c1ccc([N+](=O)[O-])cc1)c1ccccc12 (stereo not given)
IC50 [12]: > 50 µM | IC50 [28]: > 50 µM

IC50 [2]: 37.8 µM | IC50 [8]: 12.1 µM | IC50 [11]: > 50 µM | IC50 [22]: 37.8 µM
SMILES: N#CC1=C(N)Oc2c(N)cc3nc4ccccc4nc3c2C12C(=O)N(Cc1cnnn1-c1c(Cl)cc(Cl)cc1Cl)c1ccccc12 (stereo not given)
IC50 [12]: > 50 µM | IC50 [28]: 18.3 µM

IC50 [2]: > 50 µM | IC50 [8]: > 50 µM | IC50 [11]: 37.5 µM | IC50 [22]: 28.9 µM
SMILES: COc1ccccc1-n1nncc1CN1C(=O)C2(C(C#N)=C(N)Oc3c(N)cc4nc5ccccc5nc4c32)c2ccccc21 (stereo not given)
IC50 [12]: > 50 µM | IC50 [28]: > 50 µM

From ChEMBL document CHEMBL4033663, “Design, combinatorial synthesis and biological evaluations of novel 3-amino-1'-((1-aryl-1H-1,2,3-triazol-5-yl)methyl)-2'-oxospiro[benzo[a] pyrano[2,3-c]phenazine-1,3'-indoline]-2-carbonitrile antitumor hybrid molecules” (Eur J Med Chem, 2017)
